In ChEMBL document CHEMBL1147656, “Biological evaluation of bishydroxymethyl-substituted cage dimeric 1,4-dihydropyridines as a novel class of p-glycoprotein modulating agents in cancer cells” (J Med Chem, 2006):

Key:
[1] = target: T1, ATP-dependent translocase ABCB1 (Homo sapiens, UniProt P08183); test: Ratio of rhodamine123 uptake in MDR1 transfected cells vs parental L5178Y cells at 30 uM; type: functional, cell-based; settings: mouse
Outline: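 Fluorescence activity ratio at 30 µM compound. L5178Y parental and L5178YvMDR cells (2 × 10⁶/mL, serum-free McCoy's 5A) preincubated 10 min at room temperature with compound, then rhodamine 123 (5.2 µM final) added for 20 min at 37 °C. After two PBS washes, 1 × 10⁴ cells read by flow cytometry. Ratio calculated from uptake in treated versus untreated control cells. Mean of two determinations.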

[2] = target: T1, ATP-dependent translocase ABCB1; test: Inhibition of P-glycoprotein
Outline: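 Rhodamine 123 uptake in L5178YvMDR mouse T-lymphoma cells and the parental line, 2 × 10⁶ cells/mL in serum-free McCoy's 5A. Compound preincubated 10 min at room temperature, then rhodamine 123 (5.2 µM final) added for 20 min at 37 °C. Cells washed twice in PBS and 1 × 10⁴ cells read by flow cytometry. IC50 taken from sigmoidal curve of fluorescence activity ratio versus concentration. Mean of two determinations.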

L5178Y = test: Cytotoxicity against mouse L5178Y cell line; type: functional, cell-based
Outline: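 MTT assay on L5178Y mouse T-lymphoma parental cells or the L5178YvMDR (mdr1-transfected) subline. Compound-treated cells cultured 48 h at 37 °C under 5% CO2. MTT added (0.5 mg/mL final) for another 4 h at 37 °C. Formazan dissolved in 10% SDS in 0.01 M HCl overnight, then absorbance read. Absorbance corrected for cell control and compound, IC50 taken from sigmoidal curve. Mean of two determinations.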

T1 sequence (P08183 whole entry): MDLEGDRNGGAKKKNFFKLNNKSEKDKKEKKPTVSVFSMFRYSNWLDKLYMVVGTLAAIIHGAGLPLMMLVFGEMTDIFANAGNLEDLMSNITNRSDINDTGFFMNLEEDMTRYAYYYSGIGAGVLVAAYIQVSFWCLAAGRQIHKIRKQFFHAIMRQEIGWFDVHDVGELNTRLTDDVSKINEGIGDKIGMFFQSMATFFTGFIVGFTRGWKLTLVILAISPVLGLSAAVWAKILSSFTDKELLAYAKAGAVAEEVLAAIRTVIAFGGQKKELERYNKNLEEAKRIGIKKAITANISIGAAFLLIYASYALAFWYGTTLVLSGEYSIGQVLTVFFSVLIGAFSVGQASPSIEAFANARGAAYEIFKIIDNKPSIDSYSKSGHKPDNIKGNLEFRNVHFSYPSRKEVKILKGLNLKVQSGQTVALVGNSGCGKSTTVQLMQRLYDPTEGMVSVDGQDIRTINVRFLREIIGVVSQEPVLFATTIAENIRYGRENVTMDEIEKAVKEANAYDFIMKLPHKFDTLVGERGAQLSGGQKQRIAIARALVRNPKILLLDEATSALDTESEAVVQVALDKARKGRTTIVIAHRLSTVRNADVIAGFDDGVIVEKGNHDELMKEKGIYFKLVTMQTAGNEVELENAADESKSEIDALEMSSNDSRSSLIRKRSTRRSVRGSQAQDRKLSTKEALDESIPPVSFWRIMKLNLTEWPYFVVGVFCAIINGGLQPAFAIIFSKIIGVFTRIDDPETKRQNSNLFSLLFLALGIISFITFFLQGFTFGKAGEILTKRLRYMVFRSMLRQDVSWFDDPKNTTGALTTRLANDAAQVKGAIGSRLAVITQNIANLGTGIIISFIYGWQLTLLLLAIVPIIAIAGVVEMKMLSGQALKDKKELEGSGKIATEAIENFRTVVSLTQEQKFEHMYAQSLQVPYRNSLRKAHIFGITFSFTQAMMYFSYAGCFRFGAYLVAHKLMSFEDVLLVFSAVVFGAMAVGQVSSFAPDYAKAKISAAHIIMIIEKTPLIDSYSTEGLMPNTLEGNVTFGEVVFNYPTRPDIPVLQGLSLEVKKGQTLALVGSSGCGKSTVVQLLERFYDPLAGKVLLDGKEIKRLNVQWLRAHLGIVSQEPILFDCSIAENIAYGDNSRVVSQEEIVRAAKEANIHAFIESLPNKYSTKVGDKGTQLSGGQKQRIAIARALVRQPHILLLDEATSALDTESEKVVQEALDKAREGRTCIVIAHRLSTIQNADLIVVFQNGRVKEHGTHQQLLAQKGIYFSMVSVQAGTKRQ

SMILES | Ratio [1] | IC50 [2] [µM] | IC50 (L5178Y) [µM]
CC(C)(C)OC(=O)N1C2C3C4N(C(=O)OC(C)(C)C)C5C(C1[C@]5(CO)[C@H]3c1ccccc1)[C@@H](c1ccccc1)[C@@]24CO | 33 | 6.1 | 2.5
CN1C2C3C4N(C)C5C(C1[C@]5(CO)[C@H]3c1ccccc1)[C@@H](c1ccccc1)[C@@]24CO | 34.3 | 17.6 | 7.1

Continued, in another order:

Ratio [1] | IC50 [2] [µM] | SMILES | IC50 (L5178Y) [µM]
21.6 | 3.8 | COC(=O)N1C2C3C4N(C(=O)OC)C5C(C1[C@]5(CO)[C@H]3c1ccccc1)[C@@H](c1ccccc1)[C@@]24CO | 
30.8 | < 1 | O=C(Oc1ccccc1)N1C2C3C4N(C(=O)Oc5ccccc5)C5C(C1[C@]5(CO)[C@H]3c1ccccc1)[C@@H](c1ccccc1)[C@@]24CO | 12.7
26.5 | < 1 | OC[C@]12C3C4C1N(Cc1ccccc1)C1C(C(N3Cc3ccccc3)[C@]1(CO)[C@H]4c1ccccc1)[C@H]2c1ccccc1 | 11.9
